From ChEMBL document CHEMBL1121585, “Inhibitors of phenylethanolamine N-methyltransferase and epinephrine biosynthesis. 1. Chloro-substituted 1,2,3,4-tetrahydroisoquinolines” (J Med Chem, 1980)

Assays:
Assay type in all cases: functional
Mus musculus [1] = assay: Maximum inactive dose(MID) for decrease in norepinephrine (NE) / epinephrine(E) was measured in mice (po)
Summary of the method: (§1)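 Male Charles River mice, 30–40 g, groups of five. Oral dosing in 1% methylcellulose twice daily for 7 days, plus a final morning dose. Killed 2 h later; adrenals homogenised in 0.4 N HClO4 and alumina-extracted. E and NE measured.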

Mus musculus [2] = assay: Minimum active dose(MAD) for decrease in norepinephrine (NE) / epinephrine(E) was measured in mice (po); summary of the method: as §1
Rattus norvegicus = assay: Phenylethanolamine N-methyl-transferase inhibition determined as of [3H]epinephrine biosynthesis in rats at 50 mg/kg (po)
Mus musculus [3] = assay: Minimum active dose(MAD) for decrease in norepinephrine (NE) / epinephrine(E) ratio was measured in mice (po); summary of the method: as §1

Row | SMILES | MID (Mus musculus [1]) [mg/kg] | MAD (Mus musculus [2]) [mg/kg] | inhibition in vivo at 50 mg/kg (Rattus norvegicus) [%] | MAD (Mus musculus [3]) [mg/kg]
1 | Clc1ccc2c(c1Cl)CNCC2 | 2.5 | 5 | – | –
2 | Clc1cc(Cl)c2c(c1Cl)CNCC2 | 100 | – | 16 | –
3 | Clc1ccc2c(c1)CNCC2 | 7.5 | – | 78 | 12.5
4 | Clc1cc2c(c(Cl)c1Cl)CNCC2 | 50 | – | 25 | –
5 | Clc1c(Cl)c(Cl)c2c(c1Cl)CCNC2 | 25 | – | – | 100
6 | Clc1cccc2c1CNCC2 | 2.5 | – | 45 | 7.5
